Source: ChEMBL document CHEMBL5357066, “Development of Novel Membrane Disrupting Lipoguanidine Compounds Sensitizing Gram-Negative Bacteria to Antibiotics” (ACS Med Chem Lett, 2024)
≈ marks a conversion by molar mass, not a printed value.

test system: Klebsiella pneumoniae; assay: Synergistic antibacterial activity against […] Klebsiella pneumoniae M6 assessed as rifampicin MIC at <=0.25 times MIC incubated for overnight by microbroth dilution checkerboard assay; type: functional
Summary of the method: (§1)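 Checkerboard run under the MIC conditions (TSB, overnight, 37 °C). Antibiotic and lipoguanidine 2-fold series were combined on one plate before bacteria were added. Growth/no-growth was scored as for the MIC (<0.1 OD600). Single-agent MICs were measured on the same plates. Three independent repeats were done.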

| SMILES | MIC |
| --- | --- |
| N=C(N)NCCCCCCCCNC(=N)N | 16 mg/L |
| CCCCC/C=C\C/C=C\CCCCCCCCNC(=N)NCCCCNC(=N)N | ≤ 0.125 mg/L |

test system: Escherichia coli; assay: Synergistic antibacterial activity against Escherichia coli NCTC 12923 assessed as fold change in rifampicin MIC at <=0.25 times MIC incubated for overnight by microbroth dilution checkerboard assay relative to rifampicin alone; type: functional
Summary of the method: (§2)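 Checkerboard microdilution under MIC conditions (TSB, overnight, 37 °C). Two-fold series of each agent were combined on one plate before bacteria were added, and single-agent MICs were measured on the same plate. FIC = sum of combination MIC/alone MIC for each agent, taken from the most synergistic well. Three independent repeats, mean ± SD. ≤0.5 was taken as strong synergy and 0.5–<1 as weak.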

| SMILES | fold change (FC) |
| --- | --- |
| N=C(N)NCCCCCCCCNC(=N)N | 0 |
| CCCCC/C=C\C/C=C\CCCCCCCCNC(=N)NCCCCNC(=N)N | >=4 |

test system: Klebsiella pneumoniae; assay: Synergistic antibacterial activity against Klebsiella pneumoniae NCTC 13368 assessed as rifampicin MIC at <=0.25 times MIC incubated for overnight by microbroth dilution checkerboard assay; type: functional; summary of the method: as §2

| SMILES | MIC |
| --- | --- |
| N=C(N)NCCCCCCCCNC(=N)N | 32 mg/L |
| CCCCC/C=C\C/C=C\CCCCCCCCNC(=N)NCCCCNC(=N)N | ≤ 0.125 mg/L |

test system: Pseudomonas aeruginosa; assay: Synergistic antibacterial activity against Pseudomonas aeruginosa PAO1 assessed as fold change in rifampicin MIC at <=0.25 times MIC incubated for overnight by microbroth dilution checkerboard assay relative to rifampicin alone; type: functional
Summary of the method: (§3)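 Checkerboard microdilution in Tryptic Soy Broth, run like the MIC assay. Overnight TSB cultures were back-diluted to OD 0.01 and added 1:1 to the combined two-fold series of both agents, then incubated overnight at 37 °C. Growth/no-growth was called at <0.1 OD600. MICs alone were read on the same plates. FIC index came from the most synergistic well; three independent repeats, mean ± SD.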

| SMILES | fold change (FC) |
| --- | --- |
| N=C(N)NCCCCCCCCNC(=N)N | 0 |
| CCCCC/C=C\C/C=C\CCCCCCCCNC(=N)NCCCCNC(=N)N | >=4 |

test system: Acinetobacter baumannii; assay: Antibacterial activity against Acinetobacter baumannii ATCC 17978 assessed as bacterial growth inhibition incubated for overnight by microbroth dilution method; type: functional
Summary of the method: (§4)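 Broth microdilution in Tryptic Soy Broth. DMSO stocks were diluted in TSB as 2-fold series. Overnight TSB cultures were back-diluted to OD 0.01 and mixed 1:1 with compound. Incubation was overnight at 37 °C. MIC was the lowest concentration without visible growth (<0.1 OD600). DMSO vehicle was checked at equivalent concentrations.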

| SMILES | MIC |
| --- | --- |
| N=C(N)NCCCCCCCCNC(=N)N | > 128 mg/L |
| CCCCC/C=C\C/C=C\CCCCCCCCNC(=N)NCCCCNC(=N)N | 32 mg/L (≈ 76.1 µM) |

test system: Staphylococcus aureus; assay: Antibacterial activity against methicillin resistant Staphylococcus aureus USA 300 assessed as bacterial growth inhibition incubated for overnight by microbroth dilution method; type: functional
Summary of the method: (§5)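 Microbroth dilution in Tryptic Soy Broth. DMSO stocks were diluted in TSB as 2-fold series. Overnight TSB cultures were back-diluted to OD 0.01 and mixed 1:1 with compound. Incubation was overnight at 37 °C. MIC is the lowest concentration with no visible growth (<0.1 OD600). DMSO at equivalent concentrations was checked.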

| SMILES | MIC |
| --- | --- |
| N=C(N)NCCCCCCCCNC(=N)N | 128 mg/L (≈ 561 µM) |
| CCCCC/C=C\C/C=C\CCCCCCCCNC(=N)NCCCCNC(=N)N | 4 mg/L (≈ 9.51 µM) |

test system: Pseudomonas aeruginosa; assay: Synergistic antibacterial activity against Pseudomonas aeruginosa NCTC 13437 assessed as fold change in rifampicin MIC at <=0.25 times MIC incubated for overnight by microbroth dilution checkerboard assay relative to rifampicin alone; type: functional; summary of the method: as §3

| SMILES | fold change (FC) |
| --- | --- |
| N=C(N)NCCCCCCCCNC(=N)N | 0 |
| CCCCC/C=C\C/C=C\CCCCCCCCNC(=N)NCCCCNC(=N)N | >=4 |

test system: Klebsiella pneumoniae; assay: Antibacterial activity against ESBL Klebsiella pneumoniae NCTC 13368 assessed as bacterial growth inhibition incubated for overnight by microbroth dilution method

| SMILES | MIC |
| --- | --- |
| N=C(N)NCCCCCCCCNC(=N)N | > 128 mg/L |
| CCCCC/C=C\C/C=C\CCCCCCCCNC(=N)NCCCCNC(=N)N | > 64 mg/L |

test system: Enterococcus faecalis; assay: Antibacterial activity against vancomycin resistant Enterococcus faecalis NCTC 12201 assessed as bacterial growth inhibition incubated for overnight by microbroth dilution method; type: functional; summary of the method: as §5

| SMILES | MIC |
| --- | --- |
| N=C(N)NCCCCCCCCNC(=N)N | > 128 mg/L |
| CCCCC/C=C\C/C=C\CCCCCCCCNC(=N)NCCCCNC(=N)N | 8 mg/L (≈ 19 µM) |

test system: Staphylococcus aureus; assay: Antibacterial activity against methicillin resistant Staphylococcus aureus NCTC 13616 assessed as bacterial growth inhibition incubated for overnight by microbroth dilution method; type: functional; summary of the method: as §5

| SMILES | MIC |
| --- | --- |
| N=C(N)NCCCCCCCCNC(=N)N | > 128 mg/L |
| CCCCC/C=C\C/C=C\CCCCCCCCNC(=N)NCCCCNC(=N)N | 4 mg/L (≈ 9.51 µM) |

test system: Enterococcus faecalis; assay: Antibacterial activity against vancomycin sensitive Enterococcus faecalis NCTC 775 assessed as bacterial growth inhibition incubated for overnight by microbroth dilution method

| SMILES | MIC |
| --- | --- |
| N=C(N)NCCCCCCCCNC(=N)N | > 128 mg/L |
| CCCCC/C=C\C/C=C\CCCCCCCCNC(=N)NCCCCNC(=N)N | 8 mg/L (≈ 19 µM) |

test system: Pseudomonas aeruginosa; assay: Synergistic antibacterial activity against Pseudomonas aeruginosa NCTC 13437 assessed as rifampicin MIC at <=0.25 times MIC incubated for overnight by microbroth dilution checkerboard assay; type: functional; summary of the method: as §3

| SMILES | MIC |
| --- | --- |
| N=C(N)NCCCCCCCCNC(=N)N | 32 mg/L |
| CCCCC/C=C\C/C=C\CCCCCCCCNC(=N)NCCCCNC(=N)N | 4 mg/L |

test system: Staphylococcus aureus; assay: Antibacterial activity against methicillin sensitive Staphylococcus aureus ATCC 9144 assessed as bacterial growth inhibition incubated for overnight by microbroth dilution method; type: functional; summary of the method: as §5

| SMILES | MIC |
| --- | --- |
| N=C(N)NCCCCCCCCNC(=N)N | 128 mg/L (≈ 561 µM) |
| CCCCC/C=C\C/C=C\CCCCCCCCNC(=N)NCCCCNC(=N)N | 4 mg/L (≈ 9.51 µM) |

test system: Acinetobacter baumannii; assay: Synergistic antibacterial activity against Acinetobacter baumannii AYE assessed as fold change in rifampicin MIC at <=0.25 times MIC incubated for overnight by microbroth dilution checkerboard assay relative to rifampicin alone; type: functional; summary of the method: as §2

| SMILES | fold change (FC) |
| --- | --- |
| N=C(N)NCCCCCCCCNC(=N)N | 0 |
| CCCCC/C=C\C/C=C\CCCCCCCCNC(=N)NCCCCNC(=N)N | >=4 |

test system: Pseudomonas aeruginosa; assay: Antibacterial activity against Pseudomonas aeruginosa PAO1 assessed as bacterial growth inhibition incubated for overnight by microbroth dilution method; type: functional; summary of the method: as §4

| SMILES | MIC |
| --- | --- |
| N=C(N)NCCCCCCCCNC(=N)N | > 128 mg/L |
| CCCCC/C=C\C/C=C\CCCCCCCCNC(=N)NCCCCNC(=N)N | 64 mg/L (≈ 152 µM) |

test system: Acinetobacter baumannii; assay: Synergistic antibacterial activity against Acinetobacter baumannii ATCC 17978 assessed as fold change in rifampicin MIC at <=0.25 times MIC incubated for overnight by microbroth dilution checkerboard assay relative to rifampicin alone; type: functional; summary of the method: as §2

| SMILES | fold change (FC) |
| --- | --- |
| N=C(N)NCCCCCCCCNC(=N)N | >=4 |
| CCCCC/C=C\C/C=C\CCCCCCCCNC(=N)NCCCCNC(=N)N | >=4 |

test system: Acinetobacter baumannii; assay: Antibacterial activity against Acinetobacter baumannii AYE assessed as bacterial growth inhibition incubated for overnight by microbroth dilution method; type: functional; summary of the method: as §4

| SMILES | MIC |
| --- | --- |
| N=C(N)NCCCCCCCCNC(=N)N | > 128 mg/L |
| CCCCC/C=C\C/C=C\CCCCCCCCNC(=N)NCCCCNC(=N)N | > 64 mg/L |

test system: Klebsiella pneumoniae; assay: Antibacterial activity against Klebsiella pneumoniae M6 assessed as bacterial growth inhibition incubated for overnight by microbroth dilution method

| SMILES | MIC |
| --- | --- |
| N=C(N)NCCCCCCCCNC(=N)N | > 128 mg/L |
| CCCCC/C=C\C/C=C\CCCCCCCCNC(=N)NCCCCNC(=N)N | 32 mg/L (≈ 76.1 µM) |

test system: Staphylococcus aureus; assay: Antibacterial activity against methicillin sensitive Staphylococcus aureus 1199B assessed as bacterial growth inhibition incubated for overnight by microbroth dilution method; type: functional; summary of the method: as §5

| SMILES | MIC |
| --- | --- |
| N=C(N)NCCCCCCCCNC(=N)N | > 128 mg/L |
| CCCCC/C=C\C/C=C\CCCCCCCCNC(=N)NCCCCNC(=N)N | 4 mg/L (≈ 9.51 µM) |

test system: Pseudomonas aeruginosa; assay: Antibacterial activity against Pseudomonas aeruginosa NCTC 13437 assessed as bacterial growth inhibition incubated for overnight by microbroth dilution method; type: functional; summary of the method: as §4

| SMILES | MIC |
| --- | --- |
| N=C(N)NCCCCCCCCNC(=N)N | > 128 mg/L |
| CCCCC/C=C\C/C=C\CCCCCCCCNC(=N)NCCCCNC(=N)N | 64 mg/L (≈ 152 µM) |

test system: Escherichia coli; assay: Synergistic antibacterial activity against Escherichia coli NCTC 12923 assessed as rifampicin MIC at <=0.25 times MIC incubated for overnight by microbroth dilution checkerboard assay; type: functional; summary of the method: as §2

| SMILES | MIC |
| --- | --- |
| N=C(N)NCCCCCCCCNC(=N)N | 8 mg/L |
| CCCCC/C=C\C/C=C\CCCCCCCCNC(=N)NCCCCNC(=N)N | 4 mg/L |

test system: Enterococcus faecium; assay: Antibacterial activity against vancomycin resistant Enterococcus faecium NCTC 12204 assessed as bacterial growth inhibition incubated for overnight by microbroth dilution method; type: functional; summary of the method: as §5

| SMILES | MIC |
| --- | --- |
| N=C(N)NCCCCCCCCNC(=N)N | > 128 mg/L |
| CCCCC/C=C\C/C=C\CCCCCCCCNC(=N)NCCCCNC(=N)N | 8 mg/L (≈ 19 µM) |

test system: Escherichia coli; assay: Antibacterial activity against Escherichia coli NCTC 12923 assessed as bacterial growth inhibition incubated for overnight by microbroth dilution method; type: functional; summary of the method: as §4

| SMILES | MIC |
| --- | --- |
| N=C(N)NCCCCCCCCNC(=N)N | > 128 mg/L |
| CCCCC/C=C\C/C=C\CCCCCCCCNC(=N)NCCCCNC(=N)N | 8 mg/L (≈ 19 µM) |

test system: Acinetobacter baumannii; assay: Synergistic antibacterial activity against Acinetobacter baumannii ATCC 17978 assessed as rifampicin MIC at <=0.25 times MIC incubated for overnight by microbroth dilution checkerboard assay; type: functional; summary of the method: as §2

| SMILES | MIC |
| --- | --- |
| N=C(N)NCCCCCCCCNC(=N)N | 1 mg/L |
| CCCCC/C=C\C/C=C\CCCCCCCCNC(=N)NCCCCNC(=N)N | ≤ 0.125 mg/L |

test system: Pseudomonas aeruginosa; assay: Synergistic antibacterial activity against Pseudomonas aeruginosa PAO1 assessed as rifampicin MIC at <=0.25 times MIC incubated for overnight by microbroth dilution checkerboard assay; type: functional; summary of the method: as §3

| SMILES | MIC |
| --- | --- |
| N=C(N)NCCCCCCCCNC(=N)N | 32 mg/L |
| CCCCC/C=C\C/C=C\CCCCCCCCNC(=N)NCCCCNC(=N)N | 2 mg/L |

test system: Acinetobacter baumannii; assay: Synergistic antibacterial activity against Acinetobacter baumannii AYE assessed as rifampicin MIC at <=0.25 times MIC incubated for overnight by microbroth dilution checkerboard assay; type: functional; summary of the method: as §2

| SMILES | MIC |
| --- | --- |
| N=C(N)NCCCCCCCCNC(=N)N | 8 mg/L |
| CCCCC/C=C\C/C=C\CCCCCCCCNC(=N)NCCCCNC(=N)N | ≤ 0.125 mg/L |

test system: Klebsiella pneumoniae; assay: Synergistic antibacterial activity against Klebsiella pneumoniae NCTC 13368 assessed as fold change in rifampicin MIC at <=0.25 times MIC incubated for overnight by microbroth dilution checkerboard assay relative to rifampicin alone; type: functional; summary of the method: as §1

| SMILES | fold change (FC) |
| --- | --- |
| N=C(N)NCCCCCCCCNC(=N)N | 0 |
| CCCCC/C=C\C/C=C\CCCCCCCCNC(=N)NCCCCNC(=N)N | >=4 |
